Laboratory results from ChEMBL document CHEMBL4619811, “Systematic Investigation of the Permeability of Androgen Receptor PROTACs” (ACS Med Chem Lett, 2020).
Calls of active or inactive are those of the source. The rule behind the calls is not given here.

How the values were obtained:
[1] = Apparent permeability in pH 7.4 ammonium acetate buffer incubated for 5 hrs by PAMPA; type: ADME
Procedure, shortened: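 Passive permeability by PAMPA, reported as Papp in 10–6 cm s–1. Values under the limit of quantification were flagged as BLQ. Compound recovery in the assay was also determined.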

Albumin = Albumin (Homo sapiens, UniProt P02768); test: Binding affinity to HSA assessed as free fraction by HPLC analysis; type: ADME; conditions: isolated protein
[2] = Chromatographic hydrophobicity index, log D of the compound at pH 7.4 by HPLC analysis; type: physicochemical; conditions: buffer
[3] = molecular target: T1, von Hippel-Lindau disease tumor suppressor/Androgen receptor (Homo sapiens, UniProt P10275+P40337); test: Protac activity at VHL/androgen receptor in human LNCaP cells assessed as induction of androgen receptor protein degradation at 1 uM incubated for 6 hrs by Western blot analysis relative to control; type: cell-based
Target sequence in this assay (P10275 whole entry, looked up): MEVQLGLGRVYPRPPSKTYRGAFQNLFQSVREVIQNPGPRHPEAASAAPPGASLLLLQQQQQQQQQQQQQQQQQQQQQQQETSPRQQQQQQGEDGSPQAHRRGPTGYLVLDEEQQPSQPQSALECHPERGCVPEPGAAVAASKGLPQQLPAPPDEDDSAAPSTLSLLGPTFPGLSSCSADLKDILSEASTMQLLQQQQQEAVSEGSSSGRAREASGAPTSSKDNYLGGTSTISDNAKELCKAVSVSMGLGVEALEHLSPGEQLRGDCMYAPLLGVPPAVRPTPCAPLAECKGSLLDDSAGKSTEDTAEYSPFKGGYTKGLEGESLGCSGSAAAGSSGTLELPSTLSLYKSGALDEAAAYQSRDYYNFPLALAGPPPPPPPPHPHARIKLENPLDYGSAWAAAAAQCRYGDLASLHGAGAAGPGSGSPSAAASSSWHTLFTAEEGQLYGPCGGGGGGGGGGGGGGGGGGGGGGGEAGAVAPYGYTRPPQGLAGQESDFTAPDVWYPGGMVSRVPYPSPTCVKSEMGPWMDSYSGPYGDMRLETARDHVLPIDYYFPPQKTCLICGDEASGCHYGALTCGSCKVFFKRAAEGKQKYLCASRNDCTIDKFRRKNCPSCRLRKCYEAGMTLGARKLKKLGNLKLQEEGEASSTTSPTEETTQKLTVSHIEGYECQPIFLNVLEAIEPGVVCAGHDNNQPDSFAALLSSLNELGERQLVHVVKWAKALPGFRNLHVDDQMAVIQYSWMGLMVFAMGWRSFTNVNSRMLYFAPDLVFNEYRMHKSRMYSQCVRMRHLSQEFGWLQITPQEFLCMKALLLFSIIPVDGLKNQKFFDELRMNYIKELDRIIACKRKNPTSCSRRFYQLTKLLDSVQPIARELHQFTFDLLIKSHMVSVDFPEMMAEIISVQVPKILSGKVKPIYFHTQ
Target sequence in this assay (P40337 whole entry, looked up): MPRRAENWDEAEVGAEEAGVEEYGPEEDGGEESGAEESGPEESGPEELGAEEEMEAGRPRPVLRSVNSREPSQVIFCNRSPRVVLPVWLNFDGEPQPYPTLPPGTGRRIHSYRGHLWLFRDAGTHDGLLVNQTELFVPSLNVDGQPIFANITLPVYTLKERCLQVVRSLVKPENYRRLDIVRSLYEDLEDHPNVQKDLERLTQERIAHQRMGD

[4] = Apparent permeability from apical to basolateral side in human Caco2 cells at 10 uM incubated for 120 mins; type: ADME, cell-based; conditions: Caco-2
Procedure, shortened: (§1)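 Polarized Caco-2 cell monolayer, permeability measured in both directions (apical to basolateral and basolateral to apical), reported as Papp in 10–6 cm s–1. Efflux ratio taken as the ratio of the directional permeabilities. Compound recovery also determined.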

[5] = Apparent permeability from basolateral to apical side in human Caco2 cells at 10 uM incubated for 120 mins; type: ADME, cell-based; conditions: Caco-2; procedure, shortened: as §1
[6] = Efflux ratio of apparent permeability across basolateral to apical membrane over apical to basolateral membrane in human Caco2 cells at 10 uM incubated for 120 mins; type: ADME, cell-based; conditions: Caco-2; procedure, shortened: as §1
[7] = molecular target: T1, von Hippel-Lindau disease tumor suppressor/Androgen receptor; test: Protac activity at VHL/androgen receptor in human LNCaP cells assessed as induction of androgen receptor protein degradation incubated for 6 hrs by Western blot analysis; type: cell-based
Procedure, shortened: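 Androgen-dependent LNCaP prostate adenocarcinoma cells treated across a concentration range, then AR protein levels normalized and plotted against concentration. DCMAX is the percentage of AR cleared; DC50 is the concentration giving half of DCMAX. At least 5 independent experiments, each in triplicate. Significance by ANOVA with Dunnett's test.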

[8] = molecular target: T1, von Hippel-Lindau disease tumor suppressor/Androgen receptor; test: Protac activity at VHL/androgen receptor in human LNCaP cells assessed as induction of androgen receptor protein degradation incubated for 6 hrs by Western blot analysis relative to control; type: cell-based
Procedure, shortened: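 LNCaP cells (androgen-dependent human prostate adenocarcinoma) were exposed to a concentration series of PROTAC. AR protein levels were normalized and plotted against PROTAC concentration. DCMAX is the percentage of AR cleared, and DC50 is the concentration clearing half of DCMAX. Data come from at least 5 independent experiments run in triplicate, with ANOVA (Dunnett's) for significance.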
Target sequence in this assay (P10275 whole entry, looked up): as the sequence (P10275 whole entry, looked up) above
Target sequence in this assay (P40337 whole entry, looked up): as the sequence (P40337 whole entry, looked up) above

Sequence of Albumin (P02768 whole entry): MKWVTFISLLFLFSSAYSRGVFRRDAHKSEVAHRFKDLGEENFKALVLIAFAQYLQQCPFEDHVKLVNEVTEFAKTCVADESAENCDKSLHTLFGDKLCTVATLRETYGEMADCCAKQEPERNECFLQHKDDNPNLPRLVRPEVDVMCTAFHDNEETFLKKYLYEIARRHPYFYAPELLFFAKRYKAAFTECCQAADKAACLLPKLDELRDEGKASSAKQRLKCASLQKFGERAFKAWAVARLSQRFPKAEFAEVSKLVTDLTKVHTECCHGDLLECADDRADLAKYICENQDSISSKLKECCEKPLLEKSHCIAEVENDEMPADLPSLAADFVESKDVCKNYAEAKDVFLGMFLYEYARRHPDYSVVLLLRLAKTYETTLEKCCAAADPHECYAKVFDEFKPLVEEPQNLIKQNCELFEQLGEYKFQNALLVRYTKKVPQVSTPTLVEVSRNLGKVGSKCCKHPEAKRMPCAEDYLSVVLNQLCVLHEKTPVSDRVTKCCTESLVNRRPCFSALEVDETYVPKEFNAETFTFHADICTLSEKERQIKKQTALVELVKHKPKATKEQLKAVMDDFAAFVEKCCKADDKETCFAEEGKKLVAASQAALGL

SMILES	Papp at 5 h [1]	Activity (Albumin)	CHI [2]	Papp A→B at 2 h, 10 µM [4]	Papp B→A at 2 h, 10 µM [5]	efflux ratio at 2 h, 10 µM [6]	other results
N#Cc1ccc(N2CCC[C@@H]2C(O)COCCOCCOCCOCCOC23CC4CC(CC(C4)C2)C3)cc1C(F)(F)F (stereo partly drawn)	2.3 ×10⁻⁶ cm/s	–	–	–	–	–	–
Cc1ncsc1-c1ccc(CNC(=O)[C@@H]2C[C@@H](O)CN2C(=O)[C@@H](NC(=O)COCC(F)(F)COc2ccc(-c3ccc(N4C(=S)N(c5ccc(C#N)c(C(F)(F)F)c5)C(=O)C4(C)C)cc3)cc2)C(C)(C)C)cc1	< 1 ×10⁻⁶ cm/s	6%	6.1	–	–	–	–
Cc1ncsc1-c1ccc(CNC(=O)[C@@H]2C[C@@H](O)CN2C(=O)[C@@H](NC(=O)COCCCCCOc2ccc(C(=O)N[C@H]3C(C)(C)[C@H](Oc4ccc(C#N)c(C(F)(F)F)c4)C3(C)C)cc2)C(C)(C)C)cc1	< 1 ×10⁻⁶ cm/s	7%	6.7	–	–	–	–
CC(O)(COc1ccc(O)cc1)C(=O)Nc1ccc(C#N)c(C(F)(F)F)c1 (stereo not drawn)	1.4 ×10⁻⁶ cm/s	> 5%	4	–	–	–	Activity [3]: 23%
CC1(C)C(=O)N(c2ccc(C#N)c(C(F)(F)F)c2)C(=S)N1c1ccc(OCCOCCOCCOCCOC23CC4CC(CC(C4)C2)C3)cc1	< 1 ×10⁻⁶ cm/s	–	–	0.15 ×10⁻⁶ cm/s	0.22 ×10⁻⁶ cm/s	1.5	–
O=C1CC[C@H](N2Cc3c(O)cccc3C2=O)C(=O)N1	–	> 5%	0.2	–	–	–	–
OC12CC3CC(CC(C3)C1)C2	–	> 5%	7.9	–	–	–	Activity [3]: 18%
CC1(C)C(=O)N(c2ccc(C#N)c(C(F)(F)F)c2)C(=S)N1c1ccc(O)cc1	4.6 ×10⁻⁶ cm/s	> 5%	5	–	–	–	–
Cc1ncsc1-c1ccc(CNC(=O)[C@@H]2C[C@@H](O)CN2C(=O)[C@@H](NC(=O)COCCCOCCCCOc2ccc(N3C(=S)N(c4ccc(C#N)c(C(F)(F)F)c4)C(=O)C3(C)C)cc2)C(C)(C)C)cc1	< 1 ×10⁻⁶ cm/s	10%	6	< 27 ×10⁻⁶ cm/s	1.4 ×10⁻⁶ cm/s	> 0.5	–
Cc1ncsc1-c1ccc(CNC(=O)[C@@H]2C[C@@H](O)CN2C(=O)[C@@H](NC(=O)COCCCOc2ccc(-c3ccc(N4C(=S)N(c5ccc(C#N)c(C(F)(F)F)c5)C(=O)C4(C)C)cc3)cc2)C(C)(C)C)cc1	< 1 ×10⁻⁶ cm/s	7%	6.2	–	–	–	–
Cc1ncsc1-c1ccc(CNC(=O)[C@@H]2C[C@@H](O)CN2C(=O)[C@@H](NC(=O)COCCCOCC(F)(F)C(F)(F)COc2ccc(N3C(=S)N(c4ccc(C#N)c(C(F)(F)F)c4)C(=O)C3(C)C)cc2)C(C)(C)C)cc1	< 1 ×10⁻⁶ cm/s	7%	6.1	0.33 ×10⁻⁶ cm/s	0.33 ×10⁻⁶ cm/s	> 3	–
N#Cc1ccc(N2CCC[C@@H]2C(O)CO)cc1C(F)(F)F (stereo partly drawn)	13.3 ×10⁻⁶ cm/s	> 5%	–	–	–	–	–
CC1(C)C(=O)N(c2ccc(C#N)c(C(F)(F)F)c2)C(=S)N1c1ccc(OCCOCCOCCOCCOc2cccc3c2C(=O)N(C2CCC(=O)NC2=O)C3=O)cc1 (stereo not drawn)	< 1 ×10⁻⁶ cm/s	–	–	1.7 ×10⁻⁶ cm/s	14.1 ×10⁻⁶ cm/s	8.4	Activity [7]: inactive
CN1C(=O)N(c2ccc(C#N)c(C(F)(F)F)c2)C(=O)C1(C)c1ccc(OCCOCCOCCOCCOc2cccc3c2CN([C@H]2CCC(=O)NC2=O)C3=O)cc1 (stereo partly drawn)	0.3 ×10⁻⁶ cm/s	–	–	–	–	–	–
CC1(C)C(=O)N(c2ccc(C#N)c(C(F)(F)F)c2)C(=S)N1c1ccc(OCCOCCOCCOCCOc2cccc3c2CN([C@H]2CCC(=O)NC2=O)C3=O)cc1	–	–	–	–	–	–	%max [8]: 33%; DC50 [7]: 10 nM
CC(O)(COc1ccc(OCCOCCOCCOCCOc2cccc3c2CN([C@H]2CCC(=O)NC2=O)C3=O)cc1)C(=O)Nc1ccc(C#N)c(C(F)(F)F)c1 (stereo partly drawn)	0.4 ×10⁻⁶ cm/s	–	–	–	–	–	–
O=C1CCC(N2C(=O)c3cccc(O)c3C2=O)C(=O)N1 (stereo not drawn)	2 ×10⁻⁶ cm/s	> 5%	0.4	–	–	–	Activity [3]: 23%
CC(O)(COc1ccc(OCCOCCOCCOCCOc2cccc3c2C(=O)N(C2CCC(=O)NC2=O)C3=O)cc1)C(=O)Nc1ccc(C#N)c(C(F)(F)F)c1 (stereo not drawn)	0.3 ×10⁻⁶ cm/s	–	–	–	–	–	–
Cc1ncsc1-c1ccc(CNC(=O)[C@@H]2C[C@@H](O)CN2C(=O)[C@@H](NC(=O)COCC(F)(F)C(F)(F)C(F)(F)COCCCOc2ccc(N3C(=S)N(c4ccc(C#N)c(C(F)(F)F)c4)C(=O)C3(C)C)cc2)C(C)(C)C)cc1	< 1 ×10⁻⁶ cm/s	7%	6.3	0.26 ×10⁻⁶ cm/s	< 0.79 ×10⁻⁶ cm/s	< 3	–
CN1C(=O)N(c2ccc(C#N)c(C(F)(F)F)c2)C(=O)C1(C)c1ccc(O)cc1 (stereo not drawn)	8.3 ×10⁻⁶ cm/s	> 5%	4.4	–	–	–	–
Cc1ncsc1-c1ccc(CNC(=O)[C@@H]2C[C@@H](O)CN2C(=O)[C@@H](NC(=O)COCCCOCCCCCOc2ccc(N3C(=S)N(c4ccc(C#N)c(C(F)(F)F)c4)C(=O)C3(C)C)cc2)C(C)(C)C)cc1	< 1 ×10⁻⁶ cm/s	9%	6.3	0.35 ×10⁻⁶ cm/s	0.24 ×10⁻⁶ cm/s	0.7	–
Cc1ncsc1-c1ccc(CNC(=O)[C@@H]2C[C@@H](O)CN2C(=O)[C@@H](NC(=O)CCOCCOCCOCCOc2ccc(N3C(=S)N(c4ccc(C#N)c(C(F)(F)F)c4)C(=O)C3(C)C)cc2)C(C)(C)C)cc1	< 1 ×10⁻⁶ cm/s	11%	5.1	< 0.69 ×10⁻⁶ cm/s	2.6 ×10⁻⁶ cm/s	> 12	–
Cc1ncsc1-c1ccc(CNC(=O)[C@@H]2C[C@@H](O)CN2C(=O)[C@@H](NC(=O)CCOCCOCCOc2ccc(C(=O)N[C@H]3C(C)(C)[C@H](Oc4ccc(C#N)c(C(F)(F)F)c4)C3(C)C)cc2)C(C)(C)C)cc1	< 1 ×10⁻⁶ cm/s	8%	5.8	–	–	–	–
